Assay results published in ChEMBL document CHEMBL4229515, “A novel synthesis of 2-arylbenzimidazoles in molecular sieves-MeOH system and their antitubercular activity” (Bioorg Med Chem, 2018).

Tests used:
Format in all cases: organism-based
Mus musculus [1] = assay: Acute toxicity in Swiss albino mouse assessed as effect on body weight at 5 mg/kg, po after 7 days (reference value: 28.25 +/- 0.54 g); details: in vivo, 168 h
Mus musculus [2] = assay: Acute toxicity in Swiss albino mouse assessed as effect on RBC count at 5 mg/kg, po after 7 days (reference value: 7.61 +/- 0.54 10^6/mm3); details: in vivo, 168 h
Mus musculus [3] = assay: Acute toxicity in Swiss albino mouse assessed as effect on WBC count at 5 mg/kg, po after 7 days (reference value: 7.47 +/- 1.61 10^3/mm3); details: in vivo, 168 h
Mus musculus [4] = assay: Acute toxicity in Swiss albino mouse assessed as effect on ALKP levels at 5 mg/kg, po after 7 days (reference value: 219.20 +/- 5.9 U/L); details: in vivo, 168 h
Mus musculus [5] = assay: Acute toxicity in Swiss albino mouse assessed as effect on body weight at 50 mg/kg, po after 7 days (reference value: 28.25 +/- 0.54 g); details: in vivo, 168 h
Mus musculus [6] = assay: Acute toxicity in Swiss albino mouse assessed as effect on SGPT levels at 50 mg/kg, po after 7 days (reference value: 16.08 +/- 1.38 U/L); details: in vivo, 168 h
Mus musculus [7] = assay: Acute toxicity in Swiss albino mouse assessed as effect on SGOT levels at 50 mg/kg, po after 7 days (reference value: 15.11 +/- 1.25 U/L); details: in vivo, 168 h
Mus musculus [8] = assay: Acute toxicity in Swiss albino mouse assessed as effect on albumin levels at 50 mg/kg, po after 7 days (reference value: 3.53 +/- 0.35 mg/dL); details: in vivo, 168 h
Mus musculus [9] = assay: Acute toxicity in Swiss albino mouse assessed as effect on serum protein levels at 50 mg/kg, po after 7 days (reference value: 0.10 +/- 0.004 mg/mL); details: in vivo, 168 h
Mus musculus [10] = assay: Acute toxicity in Swiss albino mouse assessed as effect on MDA levels per mg of tissue protein at 50 mg/kg, po after 7 days (reference value: 0.24 +/- 0.05 nmol); details: in vivo, 168 h
Mus musculus [11] = assay: Acute toxicity in Swiss albino mouse assessed as effect on GSH levels per mg of tissue protein at 50 mg/kg, po after 7 days (reference value: 17.64 +/- 1.03 micromol); details: in vivo, 168 h
Mus musculus [12] = assay: Acute toxicity in Swiss albino mouse assessed as effect on body weight at 300 mg/kg, po after 7 days (reference value: 28.25 +/- 0.54 g); details: in vivo, 168 h
Mus musculus [13] = assay: Acute toxicity in Swiss albino mouse assessed as effect on RBC count at 300 mg/kg, po after 7 days (reference value: 7.61 +/- 0.54 10^6/mm3); details: in vivo, 168 h
Mus musculus [14] = assay: Acute toxicity in Swiss albino mouse assessed as effect on WBC count at 300 mg/kg, po after 7 days (reference value: 7.47 +/- 1.61 10^3/mm3); details: in vivo, 168 h
Mus musculus [15] = assay: Acute toxicity in Swiss albino mouse assessed as effect on SGPT levels at 300 mg/kg, po after 7 days (reference value: 16.08 +/- 1.38 U/L); details: in vivo, 168 h
Mus musculus [16] = assay: Acute toxicity in Swiss albino mouse assessed as effect on ALKP levels at 300 mg/kg, po after 7 days (reference value: 219.20 +/- 5.9 U/L); details: in vivo, 168 h
Mus musculus [17] = assay: Acute toxicity in Swiss albino mouse assessed as effect on haemoglobin levels at 300 mg/kg, po after 7 days (reference value: 12.29 +/- 0.53 g/dL); details: in vivo, 168 h
Mus musculus [18] = assay: Acute toxicity in Swiss albino mouse assessed as effect on albumin levels at 300 mg/kg, po after 7 days (reference value: 3.53 +/- 0.35 mg/dL); details: in vivo, 168 h
Mus musculus [19] = assay: Acute toxicity in Swiss albino mouse assessed as effect on serum protein levels at 300 mg/kg, po after 7 days (reference value: 0.10 +/- 0.004 mg/mL); details: in vivo, 168 h
Mus musculus [20] = assay: Acute toxicity in Swiss albino mouse assessed as effect on tissue protein levels at 300 mg/kg, po after 7 days (reference value: 0.06 +/- 0.004 mg/mL); details: in vivo, 168 h
Mus musculus [21] = assay: Acute toxicity in Swiss albino mouse assessed as effect on MDA levels per mg of tissue protein at 300 mg/kg, po after 7 days (reference value: 0.24 +/- 0.05 nmol); details: in vivo, 168 h
Mus musculus [22] = assay: Acute toxicity in Swiss albino mouse assessed as effect on WBC count at 1000 mg/kg, po after 7 days (reference value: 7.47 +/- 1.61 10^3/mm3); details: in vivo, 168 h
Mus musculus [23] = assay: Acute toxicity in Swiss albino mouse assessed as effect on SGPT levels at 1000 mg/kg, po after 7 days (reference value: 16.08 +/- 1.38 U/L); details: in vivo, 168 h
Mus musculus [24] = assay: Acute toxicity in Swiss albino mouse assessed as effect on SGOT levels at 1000 mg/kg, po after 7 days (reference value: 15.11 +/- 1.25 U/L); details: in vivo, 168 h
Mus musculus [25] = assay: Acute toxicity in Swiss albino mouse assessed as effect on cholesterol levels at 1000 mg/kg, po after 7 days (reference value: 89.73 +/- 10.76 mg/dL); details: in vivo, 168 h
Mus musculus [26] = assay: Acute toxicity in Swiss albino mouse assessed as effect on albumin levels at 1000 mg/kg, po after 7 days (reference value: 3.53 +/- 0.35 mg/dL); details: in vivo, 168 h
Mus musculus [27] = assay: Acute toxicity in Swiss albino mouse assessed as effect on MDA levels per mg of tissue protein at 1000 mg/kg, po after 7 days (reference value: 0.24 +/- 0.05 nmol); details: in vivo, 168 h
Mus musculus [28] = assay: Acute toxicity in Swiss albino mouse assessed as change in morbidity up to 300 mg/kg, po measured over 7 days; details: in vivo, 168 h
How it was run: (§1)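 Single acute oral dose of 5, 50, 300 or 1000 mg/kg body weight, with an untreated control group; n=6 mice per group. Animals observed for 7 days for morbidity, mortality, behaviour and body weight. At the end, blood and serum were analysed, and organs were examined grossly with absolute and relative weights. Data are mean±SE; P<0.05 was taken as significant versus control and the lower-dose groups.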

[29] = Acute toxicity in Swiss albino mouse assessed as mortality at 1000 mg/kg, po measured over 7 days; details: in vivo, read-out: Activity; how it was run: as §1
Mus musculus [30] = assay: Acute toxicity in Swiss albino mouse assessed as depression at 1000 mg/kg, po measured over 7 days; details: in vivo, 168 h; how it was run: as §1
Mus musculus [31] = assay: Acute toxicity in Swiss albino mouse assessed as inactivity at 1000 mg/kg, po measured over 7 days; details: in vivo, 168 h; how it was run: as §1
Mus musculus [32] = assay: Acute toxicity in Swiss albino mouse assessed as effect on absolute liver weight at 5 to 1000 mg/kg, po after 7 days; details: in vivo, 168 h; how it was run: as §1
Mus musculus [33] = assay: Acute toxicity in Swiss albino mouse assessed as effect on absolute lung weight at 5 to 1000 mg/kg, po after 7 days; details: in vivo, 168 h; how it was run: as §1
Mus musculus [34] = assay: Acute toxicity in Swiss albino mouse assessed as effect on absolute brain weight at 5 to 1000 mg/kg, po after 7 days; details: in vivo, 168 h; how it was run: as §1
Mus musculus [35] = assay: Acute toxicity in Swiss albino mouse assessed as effect on absolute spleen weight at 5 to 1000 mg/kg, po after 7 days; details: in vivo, 168 h; how it was run: as §1
Mus musculus [36] = assay: Acute toxicity in Swiss albino mouse assessed as effect on relative kidney weight at 5 to 1000 mg/kg, po after 7 days; details: in vivo, 168 h; how it was run: as §1

In the case of `COc1ccc2c(c1)nc(-c1ccccc1OC)n2Cc1ccccc1OC`, the Activity (Mus musculus [1]) is reported as 28.47 g, the Activity (Mus musculus [2]) is reported as 6.92 10^6/mm3 and the Activity (Mus musculus [3]) is reported as 7.72 10^3/mm3. The Activity (Mus musculus [4]) was 172.1 U/L, the Activity (Mus musculus [5]) was 27.61 g and the Activity (Mus musculus [6]) was 15.98 U/L. The Activity (Mus musculus [7]) was 11.5 U/L, the Activity (Mus musculus [8]) was 3.58 mg/dL and the Activity (Mus musculus [9]) was 0.09 mg/mL. The Activity (Mus musculus [10]) was 0.32 nmol, the Activity (Mus musculus [11]) was 17.1 µmol and the Activity (Mus musculus [12]) was 25.47 g. The Activity (Mus musculus [13]) was 6.87 10^6/mm3, the Activity (Mus musculus [14]) was 5.67 10^3/mm3 and the Activity (Mus musculus [15]) was 12.26 U/L. It also gave an Activity (Mus musculus [16]) of 169.24 U/L, an Activity (Mus musculus [17]) of 11.51 g/dL and an Activity (Mus musculus [18]) of 3.79 mg/dL. The Activity (Mus musculus [19]) was 0.09 mg/mL, the Activity (Mus musculus [20]) was 0.05 mg/mL and the Activity (Mus musculus [21]) was 0.39 nmol. The Activity (Mus musculus [22]) was 6.67 10^3/mm3, the Activity (Mus musculus [23]) was 11.72 U/L and the Activity (Mus musculus [24]) was 11.83 U/L. It also gave an Activity (Mus musculus [25]) of 115.43 mg/dL, an Activity (Mus musculus [26]) of 2.89 mg/dL and an Activity (Mus musculus [27]) of 0.71 nmol. The Activity (Mus musculus [28]) was “Non-Toxic”, the mortality at 168 h [29] was 50% and the Activity (Mus musculus [30]) was “Non-Toxic”. The Activity (Mus musculus [31]) was “Non-Toxic”, the Activity (Mus musculus [32]) was “Non-Toxic” and the Activity (Mus musculus [33]) was “Non-Toxic”. For the same compound, the Activity (Mus musculus [34]) was “Non-Toxic”, the Activity (Mus musculus [35]) was “Non-Toxic” and the Activity (Mus musculus [36]) was “Non-Toxic”.
